# Measured values taken from ChEMBL document CHEMBL1944548, “Discovery of kinase spectrum selective macrocycle (16E)-14-methyl-20-oxa-5,7,14,26-tetraazatetracyclo[19.3.1.1(2,6).1(8,12)]heptacosa-1(25),2(26),3,5,8(27),9,11,16,21,23-decaene (SB1317/TG02), a potent inhibitor of cyclin dependent kinases (CDKs), Janus kinase 2 (JAK2), and fms-like tyrosine …” (J Med Chem, 2012).
# Columns and labels:
# [1] = target: T1, Receptor-type tyrosine-protein kinase FLT3 (Homo sapiens, UniProt P36888); assay: Inhibition of recombinant Flt3 using poly(Glu,Tyr) as substrate after 2 hrs by luminescence assay
# T1 sequence (P36888 whole entry): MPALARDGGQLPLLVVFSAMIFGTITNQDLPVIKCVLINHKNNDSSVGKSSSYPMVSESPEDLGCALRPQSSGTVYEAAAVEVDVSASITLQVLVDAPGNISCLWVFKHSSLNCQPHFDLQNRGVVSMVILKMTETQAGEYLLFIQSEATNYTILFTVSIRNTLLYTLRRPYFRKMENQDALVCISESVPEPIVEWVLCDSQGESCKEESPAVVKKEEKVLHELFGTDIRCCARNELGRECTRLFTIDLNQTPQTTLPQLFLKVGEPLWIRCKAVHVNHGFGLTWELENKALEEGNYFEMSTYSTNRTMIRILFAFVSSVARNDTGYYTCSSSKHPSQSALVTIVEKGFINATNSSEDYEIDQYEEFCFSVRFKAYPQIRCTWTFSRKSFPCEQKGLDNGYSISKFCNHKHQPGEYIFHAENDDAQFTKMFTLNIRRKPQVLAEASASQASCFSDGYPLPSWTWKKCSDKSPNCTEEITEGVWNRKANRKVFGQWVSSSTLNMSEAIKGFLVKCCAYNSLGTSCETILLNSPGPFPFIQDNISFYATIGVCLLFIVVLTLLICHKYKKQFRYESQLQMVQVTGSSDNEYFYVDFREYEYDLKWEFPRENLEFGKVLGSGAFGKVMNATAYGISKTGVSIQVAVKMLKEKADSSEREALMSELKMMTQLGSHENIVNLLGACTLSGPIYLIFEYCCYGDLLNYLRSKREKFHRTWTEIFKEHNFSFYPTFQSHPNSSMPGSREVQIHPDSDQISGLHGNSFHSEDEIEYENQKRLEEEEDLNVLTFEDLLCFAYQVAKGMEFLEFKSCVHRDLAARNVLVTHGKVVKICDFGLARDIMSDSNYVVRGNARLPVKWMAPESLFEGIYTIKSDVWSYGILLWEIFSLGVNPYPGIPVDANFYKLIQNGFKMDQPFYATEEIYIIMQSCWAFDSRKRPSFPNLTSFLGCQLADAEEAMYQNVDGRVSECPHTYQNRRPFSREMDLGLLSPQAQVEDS
# [2] = target: Cyclin-dependent kinase 2/cyclin A (Homo sapiens, UniProt P24941); assay: Inhibition of recombinant Cdk2/cyclin A using RbING as substrate after 2 hrs by luminescence assay; assay type: protein-complex assay
# [3] = target: Tyrosine-protein kinase JAK2 (Homo sapiens, UniProt O60674); assay: Inhibition of recombinant JAK2 using poly(Glu,Ala,Tyr) as substrate after 2 hrs by luminescence assay
# Chain of Tyrosine-protein kinase JAK2 (O60674 whole entry): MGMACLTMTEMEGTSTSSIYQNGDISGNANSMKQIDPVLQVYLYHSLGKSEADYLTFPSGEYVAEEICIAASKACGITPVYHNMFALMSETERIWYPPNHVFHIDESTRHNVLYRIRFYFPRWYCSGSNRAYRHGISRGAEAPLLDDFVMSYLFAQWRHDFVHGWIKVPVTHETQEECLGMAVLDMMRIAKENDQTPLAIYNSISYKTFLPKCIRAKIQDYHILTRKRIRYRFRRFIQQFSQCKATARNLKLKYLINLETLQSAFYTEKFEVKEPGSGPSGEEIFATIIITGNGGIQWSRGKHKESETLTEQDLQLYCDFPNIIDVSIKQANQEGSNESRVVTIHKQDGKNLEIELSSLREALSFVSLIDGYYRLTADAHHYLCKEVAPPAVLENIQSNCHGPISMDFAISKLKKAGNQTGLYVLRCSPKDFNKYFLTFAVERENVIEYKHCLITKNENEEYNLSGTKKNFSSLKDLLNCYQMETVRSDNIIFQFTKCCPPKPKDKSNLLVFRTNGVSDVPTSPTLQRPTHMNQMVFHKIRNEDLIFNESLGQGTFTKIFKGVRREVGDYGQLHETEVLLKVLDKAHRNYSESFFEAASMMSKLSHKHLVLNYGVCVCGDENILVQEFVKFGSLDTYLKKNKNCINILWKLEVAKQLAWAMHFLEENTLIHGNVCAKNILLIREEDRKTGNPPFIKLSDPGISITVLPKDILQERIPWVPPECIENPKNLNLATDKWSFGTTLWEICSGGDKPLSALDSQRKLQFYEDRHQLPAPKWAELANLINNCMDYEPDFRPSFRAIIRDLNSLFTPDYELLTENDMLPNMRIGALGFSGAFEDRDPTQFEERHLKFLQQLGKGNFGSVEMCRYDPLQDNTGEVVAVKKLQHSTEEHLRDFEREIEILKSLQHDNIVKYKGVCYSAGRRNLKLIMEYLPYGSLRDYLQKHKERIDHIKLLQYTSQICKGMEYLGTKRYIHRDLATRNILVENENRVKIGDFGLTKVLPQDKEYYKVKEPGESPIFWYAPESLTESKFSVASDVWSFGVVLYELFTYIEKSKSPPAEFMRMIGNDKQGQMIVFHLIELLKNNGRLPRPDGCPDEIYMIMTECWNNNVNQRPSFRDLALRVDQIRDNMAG
# [4] = Solubility of the compound in PBS buffer at 250 uM at pH 7 by UV spectrophotometry; assay type: physicochemical
# HCT-116 = assay: Antiproliferative activity against human HCT116 cells after 48 hrs; assay type: functional, cell-based; conditions: HCT-116, 48 h
# HL-60 = assay: Antiproliferative activity against human HL60 cells after 48 hrs; assay type: functional, cell-based; conditions: HL-60, 48 h
# [5] = Half life in human liver microsomes at 5 uM by LC-MS/MS analysis; assay type: ADME, Microsome
# In short: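 5 μM with mouse, rat, dog or human liver microsomes (~0.87 mg/mL), 50 mM potassium phosphate pH 7.4, NADPH regeneration system, 37 °C.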
# [6] = Oral bioavailability in nude mouse at 50 mg/kg; assay type: ADME, organism-based; conditions: in vivo
SMILES,IC50 [1] [nM],IC50 [2] [nM],IC50 [3] [nM],solubility at 250 µM [4] [µg/mL],IC50 (HCT-116) [nM],IC50 (HL-60) [nM],half-life at 5 µM [5] [min],bioavailability [6] [%]
CCS(=O)(=O)CCOc1ccc2cc1CN(C)C/C=C/CCOc1cccc(c1)-c1ccnc(n1)N2,93,170,110,–,–,–,–,–
COCCN1C/C=C/CCOc2cccc(c2)-c2ccnc(n2)Nc2cccc(c2)C1,490,410,1600,–,–,–,–,–
CN1C/C=C/CCOc2cccc(c2)-c2ccnc(n2)Nc2cc(cc(NC(=O)C(F)(F)F)c2)C1,19,8,50,–,–,–,–,–
CN1CCN(CCOc2ccc3cc2CN(C)C/C=C/CCOc2cccc(c2)-c2ccnc(n2)N3)CC1,250,900,220,–,–,–,–,–
O=C(N1C/C=C/CCOc2cccc(c2)-c2ccnc(n2)Nc2cccc(c2)C1)C(F)(F)F,> 10000,> 10000,> 10000,–,–,–,–,–
CN1C/C=C/CCOc2cccc(c2)-c2ccnc(n2)Nc2ccc(Cl)c(c2)C1,77,24,82,–,–,–,–,–
CN1C/C=C/COCc2cccc(c2)Nc2nccc(n2)-c2cccc(c2)C1,310,99,230,–,–,–,–,–
CN1C/C=C/CCOc2cccc(c2)-c2ccnc(n2)Nc2ccc(OCCN3CCCCC3)c(c2)C1,45,260,62,146,–,–,–,–
C1=C/CNCc2cccc(c2)Nc2nccc(n2)-c2cccc(c2)OCC/1,110,21,–,–,–,–,–,–
CN1C/C=C/CCOc2cc(F)cc(c2)-c2ccnc(n2)Nc2cccc(c2)C1,22,9,160,–,–,–,–,–
CN1C/C=C/CCOc2cccc(c2)-c2ccnc(n2)Nc2ccc(OCCN3CCOCC3)c(c2)C1,40,300,120,154,–,–,–,–
C1=C/CN(C2CC2)Cc2cccc(c2)Nc2nccc(n2)-c2cccc(c2)OCC/1,42,–,90,–,–,–,–,–
CC(C)CN1C/C=C/CCOc2cccc(c2)-c2ccnc(n2)Nc2cccc(c2)C1,190,200,1500,–,–,–,–,–
N#CCN1C/C=C/CCOc2cccc(c2)-c2ccnc(n2)Nc2ccc(OCCN3CCCC3)c(c2)C1,29,310,150,–,–,–,–,–
COc1ccc2cc1CN(C)C/C=C/CCOc1cccc(c1)-c1ccnc(n1)N2,66,77,280,–,–,–,–,–
C1=C/CNc2cccc(c2)Nc2nccc(n2)-c2cccc(c2)OCC/1,2900,150,3300,–,–,–,–,–
CN1C/C=C/CCOc2cccc(c2)-c2ccnc(n2)Nc2ccc(OC(F)(F)F)c(c2)C1,160,57,150,–,–,–,–,–
O=C1CC/C=C\COc2cccc(c2)-c2ccnc(n2)Nc2cccc(c2)N1,1020,2600,1750,–,–,–,–,–
CN1C/C=C/CCOc2cccc(c2)-c2ccnc(n2)Nc2ccc(OCC(=O)N3CCCC3)c(c2)C1,150,390,140,–,–,–,–,–
CN1C/C=C/CCOc2cccc(c2)-c2ccnc(n2)Nc2cc(N)cc(c2)C1,19,7,50,–,–,–,–,–

SMILES,IC50 [1] [nM],IC50 [2] [nM],IC50 [3] [nM],solubility at 250 µM [4] [µg/mL],IC50 (HCT-116) [nM],IC50 (HL-60) [nM],half-life at 5 µM [5] [min],bioavailability [6] [%]
CN1C/C=C/CCOc2cccc(c2)-c2ccnc(n2)Nc2cc(cc(NC(=O)N3CCOCC3)c2)C1,37,87,44,–,–,–,–,–
OCCN1C/C=C/CCOc2cccc(c2)-c2ccnc(n2)Nc2cccc(c2)C1,350,100,–,–,–,–,–,–
CCS(=O)(=O)c1ccc2cc1CN(C)C/C=C/CCOc1cccc(c1)-c1ccnc(n1)N2,440,22,100,–,–,–,–,–
CN1C/C=C/CCOc2cccc(c2)-c2ccnc(n2)Nc2ccc(OCCN3CCCC3)c(c2)C1,35,250,56,150,–,–,–,–
CN1C/C=C/CC(=O)Nc2cccc(c2)-c2ccnc(n2)Nc2cccc(c2)C1,2750,4600,> 10000,–,–,–,–,–
CC(C)(C)CN1C/C=C/CCOc2cccc(c2)-c2ccnc(n2)Nc2cccc(c2)C1,> 10000,> 10000,> 10000,–,–,–,–,–
FC(F)(F)CN1C/C=C/CCOc2cccc(c2)-c2ccnc(n2)Nc2ccc(OCCN3CCCC3)c(c2)C1,110,> 10000,220,–,–,–,–,–
CC(C)NCC(=O)N1C/C=C/CCOc2cccc(c2)-c2ccnc(n2)Nc2cccc(c2)C1,140,530,–,105,–,–,–,–
C1=C/CN(CC2CC2)Cc2cccc(c2)Nc2nccc(n2)-c2cccc(c2)OCC/1,270,94,1500,–,–,–,–,–
CN1C/C=C/CCOc2cccc(c2)-c2ccnc(n2)Nc2ccc(N3CCOCC3)c(c2)C1,71,74,49,147,410,76,21,–
CN1C/C=C/COCc2cccc(c2)-c2ccnc(n2)Nc2cccc(c2)C1,210,660,1700,–,–,–,–,–
CCN(CC)CCOc1ccc2cc1CN(C)C/C=C/CCOc1cccc(c1)-c1ccnc(n1)N2,30,300,48,150,–,–,–,5
COc1cc2cc(c1OCCN1CCCC1)CN(C)C/C=C/CCOc1cccc(c1)-c1ccnc(n1)N2,98,6700,210,–,–,–,–,–
Cc1cc2nc(n1)Nc1cccc(c1)CN(C)C/C=C/CCOc1cccc-2c1,1700,4700,> 10000,–,–,–,–,–
COc1ccc2cc1OCC/C=C/CN(C)Cc1cccc(c1)Nc1nccc-2n1,310,2300,510,–,–,–,–,–
COCCOc1ccc2cc1CN(C)C/C=C/CCOc1cccc(c1)-c1ccnc(n1)N2,25,110,62,–,–,–,–,–
C1=C/CN(Cc2ccccn2)Cc2cccc(c2)Nc2nccc(n2)-c2cccc(c2)OCC/1,1450,480,1350,–,–,–,–,–
CN1C/C=C/CNC(=O)c2cccc(c2)-c2ccnc(n2)Nc2cccc(c2)C1,> 10000,> 10000,> 10000,–,–,–,–,–
CN1C/C=C/CCOc2cccc(c2)-c2cc(N3CCCC3)nc(n2)Nc2cccc(c2)C1,> 10000,> 10000,> 10000,–,–,–,–,–
